# Results as given in ChEMBL document CHEMBL1275345, “Pyrazolo[1',5':1,6]pyrimido[4,5-d]pyridazin-4(3H)-ones as selective human A(1) adenosine receptor ligands” (Bioorg Med Chem, 2010).
# Calls of active or inactive are those of the source. No cut-off for these calls is given here.
# What was measured:
# [1] = biological target: T1, Adenosine receptor A2b (Homo sapiens) (UniProt P29275); experiment: Displacement of [3H]DPCPX from human adenosine A2b receptor expressed in HEK293 cells at 10 uM after 30 mins; format: cell-based
# T1 sequence (whole entry): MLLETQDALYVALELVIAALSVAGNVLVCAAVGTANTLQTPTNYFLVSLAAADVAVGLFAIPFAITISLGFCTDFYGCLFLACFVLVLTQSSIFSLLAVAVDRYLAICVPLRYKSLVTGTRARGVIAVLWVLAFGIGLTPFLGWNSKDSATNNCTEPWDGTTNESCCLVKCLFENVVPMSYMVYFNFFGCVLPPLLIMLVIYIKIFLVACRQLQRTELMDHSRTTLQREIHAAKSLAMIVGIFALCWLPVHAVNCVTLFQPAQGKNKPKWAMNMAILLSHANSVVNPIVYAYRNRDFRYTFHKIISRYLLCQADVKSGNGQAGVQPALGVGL
# Outline: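 Human A2B receptor expressed in HEK-293 cells, with displacement of [3H]DPCPX. Incubated at 25 °C for 30 min, then filtered and counted by beta scintillation. Reported as Ki (nM) or percentage inhibition at the single test concentration. Means of four independent assays, each run in triplicate.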
# Adenosine receptor A1 = biological target: T2, Adenosine receptor A1 (Homo sapiens, UniProt P30542); experiment: Displacement of [3H]DPCPX from human adenosine A1 receptor expressed in CHO-A1 cells after 60 mins; format: cell-based
# T2 sequence (P30542 whole entry): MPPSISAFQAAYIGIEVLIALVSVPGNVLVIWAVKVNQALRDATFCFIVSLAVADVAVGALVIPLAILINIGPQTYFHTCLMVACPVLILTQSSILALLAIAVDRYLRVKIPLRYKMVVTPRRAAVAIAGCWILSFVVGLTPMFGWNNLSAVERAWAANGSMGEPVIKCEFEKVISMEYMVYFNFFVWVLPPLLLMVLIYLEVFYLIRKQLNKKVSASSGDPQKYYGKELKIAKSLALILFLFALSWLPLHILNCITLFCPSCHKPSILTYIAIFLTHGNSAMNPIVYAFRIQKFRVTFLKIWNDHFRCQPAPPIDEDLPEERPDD
# Outline: (§1)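 Competition binding on membranes from CHO cells expressing human A1 receptor, labelled with 2 nM [3H]DPCPX. Non-specific binding defined with (R)-PIA. Incubation at 25 °C for 60 min, then filtration and beta scintillation counting. Result given as Ki (nM) or % inhibition at the single test concentration. Means of four separate assays, each in triplicate.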
# Adenosine receptor A2a [2] = biological target: T3, Adenosine receptor A2a (Homo sapiens, UniProt P29274); experiment: Displacement of [3H]ZM241385 from human adenosine A2a receptor expressed in HeLa cells at 10 uM after 30 mins; format: cell-based
# Outline: (§2)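 [3H]ZM241385 specific binding in HeLa cells expressing human A2A receptor. Incubation at 25 °C for 30 min, followed by filtration and beta scintillation counting. Output is Ki (nM) or % inhibition at the single test concentration. Values are means of four separate assays, each performed in triplicate.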
# [3] = biological target: T4, Adenosine receptor A3 (Homo sapiens) (UniProt P0DMS8); experiment: Displacement of [3H]NECA from human adenosine A3 receptor expressed in HeLa cells at 10 uM after 180 mins; format: cell-based
# T4 sequence (whole entry): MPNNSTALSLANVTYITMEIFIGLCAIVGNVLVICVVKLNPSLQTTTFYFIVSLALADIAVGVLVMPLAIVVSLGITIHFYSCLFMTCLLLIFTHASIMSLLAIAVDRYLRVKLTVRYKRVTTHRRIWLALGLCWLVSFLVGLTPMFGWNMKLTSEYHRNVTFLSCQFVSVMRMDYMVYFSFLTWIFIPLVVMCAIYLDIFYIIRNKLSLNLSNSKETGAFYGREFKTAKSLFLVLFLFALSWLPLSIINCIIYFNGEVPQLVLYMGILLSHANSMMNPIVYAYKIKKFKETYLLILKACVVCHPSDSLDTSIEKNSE
# Outline: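 HeLa cells expressing human A3 receptor, with displacement of [3H]NECA. Incubated at 25 °C for 180 min, then filtered and counted by beta scintillation. Ki (nM) or percentage inhibition at the single test concentration. Means of four assays, each in triplicate.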
# [4] = biological target: T5, Adenosine receptor A1 (Homo sapiens) (UniProt P30542); experiment: Displacement of [3H]DPCPX from human adenosine A1 receptor expressed in CHO-A1 cells at 10 uM after 60 mins; format: cell-based; outline: as §1
# T5 sequence (whole entry): T2 sequence (P30542 whole entry)
# Homo sapiens = species on record: Homo sapiens; experiment: Selectivity ratio of Ki for human adenosine A2a receptor to Ki for human A1 receptor
# Adenosine receptor A2a [5] = biological target: T3, Adenosine receptor A2a; experiment: Displacement of [3H]ZM241385 from human adenosine A2a receptor expressed in HeLa cells after 30 mins; format: cell-based; outline: as §2
# [6] = biological target: cGMP-specific 3',5'-cyclic phosphodiesterase (Homo sapiens) (UniProt O76074); experiment: Inhibition of human platelets PDE5 at 2 uM
# Outline: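 PDE5 came from human platelet lysate (10⁹ platelets): the supernatant was fractionated on a Mono-Q ion-exchange column. Activity was measured with a two-step cyclic nucleotide phosphodiesterase procedure. Compounds were tested at a single concentration and the result given as % inhibition.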
# T3 sequence (P29274 whole entry): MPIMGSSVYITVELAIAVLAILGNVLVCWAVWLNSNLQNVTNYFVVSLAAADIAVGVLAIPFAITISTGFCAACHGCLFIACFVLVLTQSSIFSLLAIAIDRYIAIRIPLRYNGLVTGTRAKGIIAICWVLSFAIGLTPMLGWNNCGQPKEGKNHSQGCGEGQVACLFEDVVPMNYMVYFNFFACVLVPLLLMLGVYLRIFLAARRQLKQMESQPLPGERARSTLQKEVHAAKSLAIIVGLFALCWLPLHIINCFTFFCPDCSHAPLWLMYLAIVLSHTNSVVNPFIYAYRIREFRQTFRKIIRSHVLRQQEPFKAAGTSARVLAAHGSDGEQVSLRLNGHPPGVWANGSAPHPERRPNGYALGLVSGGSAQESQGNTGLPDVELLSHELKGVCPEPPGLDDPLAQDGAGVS
SMILES,inhibition [1],Ki (Adenosine receptor A1) [nM],inhibition (Adenosine receptor A2a [2]),inhibition [3],inhibition [4] [%],Ratio Ki (Homo sapiens),Ki (Adenosine receptor A2a [5]) [nM],inhibition [6] [%]
Cc1nn(Cc2ccccc2)c(=O)c2nc(C)n3nc(-c4ccccc4)cc3c12,< 50%,3250,< 50%,< 50%,,,,
Cc1nn(C(C)c2ccccc2)c(=O)c2ncn3nc(-c4ccccc4)cc3c12 (stereo unspecified),< 50%,475,< 50%,< 50%,,,,
O=c1c2ncn3nc(-c4ccsc4)cc3c2c(-c2ccc(F)cc2)nn1Cc1ccccc1,inactive,123,inactive,inactive,,,,
Cc1nn(Cc2ccccc2)c(=O)c2ncn3nccc3c12,< 50%,,< 50%,< 50%,< 50,,,
O=c1c2nc(C(F)(F)F)n3nc(-c4ccccc4)cc3c2c(-c2ccc(F)cc2)nn1Cc1ccccc1,inactive,,inactive,inactive,< 50,,,
O=c1c2ncn3nc(-c4ccccc4)cc3c2c(-c2cccnc2)nn1Cc1ccccc1,inactive,11.4,,inactive,,71,805,
O=c1c2ncn3nc(-c4ccccc4)cc3c2c(-c2ccncc2)nn1Cc1ccccc1,inactive,10.2,,inactive,,7,67.9,
Cc1nc2c(=O)n(Cc3ccccc3)nc(-c3cccnc3)c2c2cc(-c3ccccc3)nn12,inactive,47.4,,inactive,,,2110,29.7
Cc1nc2c(SCc3ccccc3)nnc(-c3ccncc3)c2c2cc(-c3ccccc3)nn12,inactive,,< 50%,inactive,< 50,,,
CCc1nc2c(=O)n(Cc3ccccc3)nc(-c3cccc(F)c3)c2c2cc(-c3ccccc3)nn12,inactive,,inactive,inactive,< 50,,,
CC(C)c1nc2c(=O)n(Cc3ccccc3)nc(-c3ccncc3)c2c2cc(-c3ccccc3)nn12,inactive,192,,inactive,,,5190,
CCc1nc2c(=O)n(Cc3ccccc3)nc(-c3ccc(F)cc3)c2c2cc(-c3ccccc3)nn12,inactive,,inactive,inactive,< 50,,,
Cc1nc2c(=O)n(Cc3ccccc3)nc(-c3ccccc3)c2c2cc(-c3ccccc3)nn12,inactive,1590,inactive,inactive,,,,
CCc1nc2c(=O)n(Cc3ccccc3)nc(-c3ccccc3)c2c2cc(-c3ccccc3)nn12,inactive,2440,inactive,inactive,,,,
CCCc1nc2c(=O)n(Cc3ccccc3)nc(-c3ccncc3)c2c2cc(-c3ccccc3)nn12,inactive,28.3,,inactive,,,772,
O=c1c2ncn3nc(-c4ccccc4)cc3c2c(-c2cccc(F)c2)nn1Cc1ccccc1,inactive,92.7,inactive,inactive,,,,
O=c1c2ncn3nc(-c4ccsc4)cc3c2c(-c2cccc(F)c2)nn1Cc1ccccc1,inactive,189,inactive,inactive,,,,

SMILES,inhibition [1],Ki (Adenosine receptor A1) [nM],inhibition (Adenosine receptor A2a [2]),inhibition [3],inhibition [4] [%],Ratio Ki (Homo sapiens),Ki (Adenosine receptor A2a [5]) [nM],inhibition [6] [%]
CCc1nc2c(=O)n(C(C)c3ccccc3)nc(C)c2c2cc(-c3ccccc3)nn12 (stereo unspecified),< 50%,2380,< 50%,< 50%,,,,
CCc1nc2c(=O)n(Cc3ccccc3)nc(-c3cccc(F)c3)c2c2cc(-c3ccsc3)nn12,inactive,,inactive,inactive,< 50,,,
CC(C)c1nc2c(=O)n(Cc3ccccc3)nc(-c3ccccc3)c2c2cc(-c3ccccc3)nn12,inactive,,inactive,inactive,< 50,,,
Cc1nc2c(=O)n(Cc3ccccc3)nc(-c3ccncc3)c2c2cc(-c3ccccc3)nn12,inactive,43.6,,inactive,,,501,5.7
Cc1nn(Cc2ccccc2)c(=O)c2nnn3nc(-c4ccccc4)cc3c12,< 50%,,< 50%,< 50%,< 50,,,
CCc1nc2c(=O)n(Cc3ccccc3)nc(-c3cccnc3)c2c2cc(-c3ccccc3)nn12,inactive,180,< 50%,inactive,,,,32.8
O=c1c2ncn3nc(-c4ccccc4)cc3c2c(-c2ccccc2)nn1Cc1ccccc1,inactive,1430,inactive,inactive,,,,
O=c1c2ncn3nc(-c4ccccc4)cc3c2c(-c2ccc(F)cc2)nn1Cc1ccccc1,inactive,252,inactive,inactive,,,,
Cc1nc2c(=S)n(Cc3ccccc3)nc(-c3ccncc3)c2c2cc(-c3ccccc3)nn12,inactive,267,,inactive,,,572,
Cc1nn(Cc2ccccc2)c(=O)c2nc(C)n3nccc3c12,< 50%,,< 50%,< 50%,< 50,,,
CCCc1nc2c(=O)n(Cc3ccccc3)nc(-c3ccccc3)c2c2cc(-c3ccccc3)nn12,inactive,563,inactive,inactive,,,,
Cc1nc2c(=O)n(Cc3ccccc3)nc(-c3cccc(F)c3)c2c2cc(-c3ccccc3)nn12,inactive,3240,inactive,inactive,,,,
Cc1nc2c(=O)n(Cc3ccccc3)nc(-c3ccc(F)cc3)c2c2cc(-c3ccccc3)nn12,inactive,,inactive,inactive,< 50,,,
Cc1nc2c(=O)n(Cc3ccccc3)nc(Cl)c2c2cc(-c3ccccc3)nn12,< 50%,1620,,< 50%,,,3150,
Fc1ccc(-c2nnc(Cl)c3ncn4nc(-c5ccccc5)cc4c23)cc1,inactive,,inactive,inactive,< 50,,,
Cc1nc2c(=O)n(Cc3ccccc3)nc(-c3cccc(F)c3)c2c2cc(-c3ccsc3)nn12,inactive,,inactive,inactive,< 50,,,
CCc1nc2c(=O)n(Cc3ccccc3)nc(-c3ccncc3)c2c2cc(-c3ccccc3)nn12,inactive,71.8,,inactive,,,2490,
